The results in this text go back to ChEMBL document CHEMBL1155941, “Solid-phase synthesis and biological evaluation of a parallel library of 2,3-dihydro-1,5-benzothiazepines” (Bioorg Med Chem, 2008).

Structures are written as SMILES. pIC50: −log10 of the molar value.

The subject of assay [1] is Agrobacterium tumefaciens. In words: Inhibition of Agrobacterium tumefaciens-induced tumor growth in potato tuber disk at 10 ppm after 21 days.
The target of a further assay is Cholinesterase (Homo sapiens, UniProt P06276). As to the kind of experiment: Inhibition of BchE. The essentials:
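Ellman-type assay: enzyme, DTNB and test compound (dissolved in EtOH) were mixed in sodium phosphate buffer pH 8.0 and incubated 15 min at 25 °C. Reactions were run in triplicate. % inhibition = (E–S)/E × 100, where E is enzyme activity without compound. IC50 was derived from inhibition across increasing compound concentrations.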

The subject of assay [2] is Agrobacterium tumefaciens. In words: Inhibition of Agrobacterium tumefaciens-induced tumor growth in potato tuber disk after 21 days. The format is functional, organism-based. Put shortly: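 Potato disk bioassay: red-skinned potatoes surface-sterilized in 0.1% HgCl₂. Disks were inoculated with a 48-h culture of A. tumefaciens AT-10 containing test sample at 10, 100 or 1000 ppm. Tumors were counted under a dissecting microscope, with tests run in replicate. Percent inhibition came from the average tumor count per sample versus control; IC₅₀ was calculated by a literature procedure.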

The test system of assay [3] is Agrobacterium tumefaciens. As to the kind of experiment: Inhibition of Agrobacterium tumefaciens-induced tumor growth in potato tuber disk at 1000 ppm after 21 days.
Assay [4] relates to Agrobacterium tumefaciens. In words: Inhibition of Agrobacterium tumefaciens-induced tumor growth in potato tuber disk at 100 ppm after 21 days.
The next assay deals with Acetylcholinesterase (Homo sapiens, UniProt P22303). As to the kind of experiment: Inhibition of AchE.
In another assay the test system is Escherichia coli. As to the kind of experiment: Antimicrobial activity against Escherichia coli ATCC 1522 assessed as inhibition zone diameter after 24 hrs by agar well diffusion method. The format is functional. The essentials:
(§1)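 Agar well diffusion: broth culture of about 10⁶ CFU/ml mixed into nutrient agar at 45 °C and poured into plates. 8-mm wells received test sample at 1 mg/ml in DMSO. DMSO was the negative control and roxithromycin (1 mg/ml) the positive control. Triplicate plates were incubated 37 °C, 24 h. Complete-inhibition zone diameter (mm) was measured, with growth inhibition referenced to roxithromycin.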
A general note: Agar diffusion results depend on both activity and mobility in agar.

Assay [5] has as its system Salmonella enterica subsp. enterica. In words: Antimicrobial activity against Salmonella setubal ATCC 19196 assessed as inhibition zone diameter after 24 hrs by agar well diffusion method. The format is functional, Salmonella enterica subsp. enterica serovar Setubal. Put shortly:
as §1

The next assay deals with Klebsiella aerogenes. As to the kind of experiment: Antimicrobial activity against Enterobacter aerogenes ATCC 13048 assessed as inhibition zone diameter after 24 hrs by agar well diffusion method. The format is functional. Put shortly: as §1
Another assay has as its system Micrococcus luteus. As to the kind of experiment: Antimicrobial activity against Micrococcus luteus assessed as inhibition zone diameter after 24 hrs by agar well diffusion method. The format is functional. Put shortly: as §1
Assay [6] concerns Bordetella bronchiseptica. As to the kind of experiment: Antimicrobial activity against Bordetella bronchiseptica ATCC 4617 assessed as inhibition zone diameter after 24 hrs by agar well diffusion method. The format is functional. The essentials:
as §1

Chain of Cholinesterase (P06276 whole entry): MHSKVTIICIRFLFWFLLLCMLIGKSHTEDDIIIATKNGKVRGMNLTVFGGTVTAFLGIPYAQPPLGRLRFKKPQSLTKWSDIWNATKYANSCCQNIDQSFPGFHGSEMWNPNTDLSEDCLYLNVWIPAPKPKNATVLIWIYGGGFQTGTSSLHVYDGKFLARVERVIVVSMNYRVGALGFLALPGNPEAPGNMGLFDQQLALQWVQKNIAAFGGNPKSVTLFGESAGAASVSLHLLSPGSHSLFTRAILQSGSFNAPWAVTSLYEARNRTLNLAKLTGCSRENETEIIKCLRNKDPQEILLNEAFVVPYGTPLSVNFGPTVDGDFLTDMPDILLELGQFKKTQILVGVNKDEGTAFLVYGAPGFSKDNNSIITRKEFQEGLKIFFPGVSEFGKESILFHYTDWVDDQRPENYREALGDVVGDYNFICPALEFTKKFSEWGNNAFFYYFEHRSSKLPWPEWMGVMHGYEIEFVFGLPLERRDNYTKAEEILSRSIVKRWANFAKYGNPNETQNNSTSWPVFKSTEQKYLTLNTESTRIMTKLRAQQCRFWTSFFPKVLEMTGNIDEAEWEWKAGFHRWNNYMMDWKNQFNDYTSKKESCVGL
Chain of Acetylcholinesterase (P22303 whole entry, the tested form may be a part): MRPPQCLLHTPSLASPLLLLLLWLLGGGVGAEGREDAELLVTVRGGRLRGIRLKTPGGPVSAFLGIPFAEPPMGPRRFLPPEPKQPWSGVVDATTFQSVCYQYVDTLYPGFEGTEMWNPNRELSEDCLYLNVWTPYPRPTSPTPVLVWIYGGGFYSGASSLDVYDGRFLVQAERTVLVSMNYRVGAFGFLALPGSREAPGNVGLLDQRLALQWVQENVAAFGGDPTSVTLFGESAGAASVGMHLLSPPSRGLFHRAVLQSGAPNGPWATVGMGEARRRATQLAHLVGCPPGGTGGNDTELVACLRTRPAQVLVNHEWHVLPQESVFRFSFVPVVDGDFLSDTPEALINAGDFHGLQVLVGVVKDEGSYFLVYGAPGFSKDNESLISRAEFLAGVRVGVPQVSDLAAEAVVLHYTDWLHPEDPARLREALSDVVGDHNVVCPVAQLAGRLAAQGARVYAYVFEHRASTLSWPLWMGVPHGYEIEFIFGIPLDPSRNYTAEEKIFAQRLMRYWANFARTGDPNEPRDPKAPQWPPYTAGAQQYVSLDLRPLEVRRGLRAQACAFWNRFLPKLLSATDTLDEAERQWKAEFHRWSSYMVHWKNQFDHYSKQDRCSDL

Take `COc1ccc(C2CC(c3cccc(O)c3)=Nc3ccccc3S2)cc1OC` (centres undefined): the “inhibition (INH)” value in [1] is 70.2%; in assay [3], 100%; in assay [4] it was 82.7%. Also, the pIC50 (in general, the negative decadic logarithm of the IC50, by convention in mol/L) against Cholinesterase is 4.71. In addition, the IC50 in assay [2] is 8.23 ppm.
For `Oc1cccc(C2=Nc3ccccc3SC(c3ccc(Cl)cc3)C2)c1` (centres undefined), the negative logarithm of the IC50 (pIC50) is 4.73 on Acetylcholinesterase and 4.10 at Cholinesterase. The “inhibition (INH)” value in [1] was 51.93%; in assay [3], 74.4%; in [4], 68%. Also, the IC50 in [2] was 9 ppm.
For `Oc1cccc(C2=Nc3ccccc3SC(c3cccc(O)c3)C2)c1` (centres undefined), the pIC50 against Acetylcholinesterase is 4.15; at Cholinesterase it was 5.33. The “inhibition (INH)” value in [1] amounted to 36.1%; in assay [3], 100%; in assay [4] it was 48.9%. Also, the IC50 in assay [2] was 179.3 ppm.
Turning to `Cc1ccc(C2CC(c3cccc(O)c3)=Nc3ccccc3S2)cc1` (centres undefined), the pIC50 against Acetylcholinesterase is 4.31; at Cholinesterase it was 4.12. Moreover, the “inhibition (INH)” value in [1] came to 65.9%; in [3], 87.2%; in assay [4] it was 72.3%. The compound further had an IC50 in [2] of 30.7 ppm.
With `CC[C@H]1OC(=O)[C@H](C)[C@@H](O[C@H]2C[C@@](C)(OC)[C@@H](O)[C@H](C)O2)[C@H](C)[C@@H](O[C@@H]2O[C@H](C)C[C@H](N(C)C)[C@H]2O)[C@](C)(O)C[C@@H](C)/C(=N\OCOCCOC)[C@H](C)[C@@H](O)[C@]1(C)O` [ROXITHROMYCIN], the “inhibition zone (IZ)” value came out at 14 mm in the assay with Escherichia coli; 12 mm in assay [5]; 12 mm with Klebsiella aerogenes; 15 mm in the assay with Micrococcus luteus; 13 mm in assay [6].
As to `Oc1cccc(C2=Nc3ccccc3SC(c3ccccc3)C2)c1` (centres undefined), the negative logarithm of the IC50 (pIC50) was 4.40 against Acetylcholinesterase and 2.85 on Cholinesterase. Moreover, the figures for the “inhibition (INH)” value in [1], in assay [3] and in assay [4] were 72.3%, 100% and 97.8%, respectively. This compound returned an IC50 in [2] of 5.41 ppm.
In the case of `COc1ccc(C2CC(c3cccc(O)c3)=Nc3ccccc3S2)cc1` (centres undefined), the “inhibition (INH)” value in [1] is listed as 57.4%; in assay [3], 100%; in assay [4], 78.7%. This compound also returned an IC50 in assay [2] of 4.69 ppm.
For the compound `Oc1cccc(C2=Nc3ccccc3SC(c3ccc(F)cc3)C2)c1` (centres undefined), the “inhibition (INH)” value is 25.5% in [1], 40.4% in [3] and 34% in [4]. Moreover, the IC50 in assay [2] is 1232 ppm.
Take `Oc1cccc(C2=Nc3ccccc3SC(c3ccccc3Cl)C2)c1` (centres undefined): the “inhibition (INH)” value in [1] is 74.4%; in assay [3], 95.7%; in assay [4], 93.6%. The compound also came in with an IC50 in assay [2] of 6.94 ppm.
In turn, `COc1ccccc1/C=C/C(=O)c1cccc(O)c1` registered an IC50 in assay [2] of 3.1 ppm.
In the case of `CN(C)c1ccc(C2CC(c3cccc(O)c3)=Nc3ccccc3S2)cc1` (centres undefined), the “inhibition zone (IZ)” value with Escherichia coli is 11 mm; in assay [5], 9 mm; in the assay with Klebsiella aerogenes, 11 mm; in the assay with Micrococcus luteus it was 10 mm; in assay [6], 9 mm. For the same compound, the “inhibition (INH)” value in assay [1] amounted to 38.2%; in assay [3] it was 100%; in assay [4], 44.6%. The compound also had a pIC50 on Cholinesterase of 4.46. The same compound yielded an IC50 in assay [2] of 192.5 ppm.
With `COc1cc(C2CC(c3cccc(O)c3)=Nc3ccccc3S2)ccc1O` (centres undefined), the “inhibition zone (IZ)” value in the assay on Escherichia coli is 9.5 mm; in assay [5], 10 mm; with Klebsiella aerogenes, 11 mm; with Micrococcus luteus it was 10 mm; in assay [6], 10 mm. In addition, the “inhibition (INH)” value in [1] is listed as 36.1%; in assay [3], 95.7%; in [4] it was 40.4%. Moreover, in assay [2], the IC50 was 247.3 ppm.
Consider `COc1cccc(C2CC(c3cccc(O)c3)=Nc3ccccc3S2)c1` (centres undefined), for which the “inhibition (INH)” value in assay [1] is recorded as 67.142%; in [3], 100%; in assay [4], 84.2%. In assay [2], this compound came in with an IC50 of 3.28 ppm.
For `Oc1cccc(C2=Nc3ccccc3SC(c3ccccc3F)C2)c1` (centres undefined), the pIC50 at Acetylcholinesterase was 4.15. The “inhibition (INH)” value in [1] amounted to 31.9%; in assay [3], 91.4%; in [4], 40.4%. Further, the IC50 in [2] was found to be 295.5 ppm.
With `Oc1ccc(C2CC(c3cccc(O)c3)=Nc3ccccc3S2)cc1` (centres undefined), the “inhibition (INH)” value in assay [1] was 27.6%; in [3] it was 100%; in assay [4], 48.9%. Further, the IC50 in assay [2] amounted to 237.9 ppm.
With `O=[N+]([O-])c1cccc(C2CC(c3cccc(O)c3)=Nc3ccccc3S2)c1` (centres undefined), the “inhibition (INH)” value in assay [1] was 42.5%; in [3], 100%; in assay [4], 57.4%. Moreover, the IC50 in assay [2] was 26.2 ppm. Also, in the assay with Micrococcus luteus, the “inhibition zone (IZ)” value was found to be 10 mm.
Regarding `Oc1cccc(C2=Nc3ccccc3SC(c3cccnc3)C2)c1` (centres undefined), the results for the “inhibition (INH)” value in assay [1], in assay [3] and in [4] were 29.7%, 51% and 38.2%, respectively. Moreover, the IC50 in assay [2] is 926.2 ppm.
Take `Oc1cccc(C2=Nc3ccccc3SC(c3ccc(Br)cc3)C2)c1` (centres undefined): the “inhibition (INH)” value in [1] worked out at 21.2%; in assay [3], 85.1%; in [4], 63.8%. For the same compound, the IC50 in assay [2] came to 61.5 ppm.
`Oc1cccc(C2=Nc3ccccc3SC(c3cccc(Cl)c3)C2)c1` (centres undefined): the results for the “inhibition (INH)” value in [1], in [3] and in assay [4] were 68%, 93.6% and 80.8%, respectively. The pIC50 against Cholinesterase was 4.53. Also, in assay [2], the IC50 turned out to be 14.01 ppm. The “inhibition zone (IZ)” value in the assay on Micrococcus luteus is recorded as 11.5 mm.
Consider `COc1ccccc1C1CC(c2cccc(O)c2)=Nc2ccccc2S1` (centres undefined), for which the results for the “inhibition (INH)” value in [1], in assay [3] and in assay [4] were 81.42%, 98.5% and 87.1%, respectively. The same compound gave a pIC50 on Cholinesterase of 5.33. Further, in [2], the IC50 is reported as 7.06 ppm.
For the compound `Oc1cccc(C2=Nc3ccccc3SC(c3ccncc3)C2)c1` (centres undefined), the “inhibition (INH)” value is reported as 55.1% in assay [1], 100% in assay [3] and 80% in assay [4]. For the same compound, in assay [2], the IC50 is reported as 6.1 ppm.
`COc1ccc(/C=C/C(=O)c2cccc(O)c2)cc1OC` showed an IC50 in assay [2] of 5.8 ppm.
For the compound `CC[C@]1(O)C[C@H]2CN(CCc3c([nH]c4ccccc34)[C@@](C(=O)OC)(c3cc4c(cc3OC)N(C=O)[C@H]3[C@@](O)(C(=O)OC)[C@H](OC(C)=O)[C@]5(CC)C=CCN6CC[C@]43[C@@H]65)C2)C1` [VINCRISTINE], the IC50 in assay [2] is given as 0.003 ppm.
`Oc1cccc(C2=Nc3ccccc3SC(c3cccs3)C2)c1` (centres undefined): the figures for the pIC50 against Acetylcholinesterase and against Cholinesterase were 5.23 and 5.40, respectively. Also, the “inhibition (INH)” value came to 87.2% in assay [1], 100% in [3] and 100% in assay [4]. In assay [2], this compound returned an IC50 of 4.8 ppm.
Consider `Oc1cccc(C2=Nc3ccccc3SC(c3ccc(Br)s3)C2)c1` (centres undefined), for which the “inhibition (INH)” value in [1] is 80.3%; in assay [3], 92.8%; in assay [4] it was 91.4%. Also, in assay [2], the IC50 is 11.2 ppm.
